High-throughput results (PubChem BioAssay)
Rows were chosen to be rich in hits. Some 2.7% of all compounds tested hit in one or more screens of this group.
PfM18AAP inh: PfM18AAP inhibitors, malaria aminopeptidase, primary screen, biochemical, QFRET, recombinant enzyme | inhibition, % at 7.35 µM | AID 1822, 2009 | 290,000 compounds, 1.2% hits | M18 aspartyl aminopeptidase (Plasmodium falciparum 3D7) | H-Glu-NHMec fluorogenic cleavage;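 active = inhibition above the campaign mean inhibition over all tested compounds plus 3 SD, cut at about 28% in these data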
Wee1 degr inh: Wee1 degradation inhibitors, primary screen, cell-based, HeLa, Wee1K328M-luciferase, luminescence. HeLa Luc-Wee1K328M stability; 100% = proteasome inhibitor MG132 effect. reporter increase, % at 5 µM. 220,000 compounds, 1.2% hits;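 active = activation above the mean of all tested compounds plus 3 SD, set per screening run, cut at about 8.8% in these data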;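 also: cells exposed to compound for 20 h before luminescence read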
Target sequence (P30291 whole entry K328M): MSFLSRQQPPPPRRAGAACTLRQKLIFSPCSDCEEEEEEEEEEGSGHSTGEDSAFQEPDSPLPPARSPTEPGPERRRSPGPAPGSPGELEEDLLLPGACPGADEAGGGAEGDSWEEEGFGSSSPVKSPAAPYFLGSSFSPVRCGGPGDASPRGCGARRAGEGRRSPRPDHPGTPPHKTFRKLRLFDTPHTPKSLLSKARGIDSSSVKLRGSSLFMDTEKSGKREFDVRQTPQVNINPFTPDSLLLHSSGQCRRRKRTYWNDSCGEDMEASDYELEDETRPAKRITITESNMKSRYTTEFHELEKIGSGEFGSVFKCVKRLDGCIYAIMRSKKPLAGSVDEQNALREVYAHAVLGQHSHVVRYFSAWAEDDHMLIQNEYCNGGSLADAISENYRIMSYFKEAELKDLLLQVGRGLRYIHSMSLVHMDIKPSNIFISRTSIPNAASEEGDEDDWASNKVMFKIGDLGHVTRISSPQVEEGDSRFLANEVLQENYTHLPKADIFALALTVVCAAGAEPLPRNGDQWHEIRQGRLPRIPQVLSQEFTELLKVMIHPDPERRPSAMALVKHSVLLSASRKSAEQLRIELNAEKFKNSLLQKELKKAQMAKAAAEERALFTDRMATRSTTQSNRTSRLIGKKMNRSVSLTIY
p97 ATPase inh: inhibitors of human p97 ATPase, primary screen, biochemical; AID 1481, 2009; recombinant p97 ATPase, Kinase-Glo ATP luminescence, 3 h; 220,000 compounds, 0.42% hits; inhibition, % at 8 µM; Transitional endoplasmic reticulum ATPase (Homo sapiens), P55072; in the data active = inhibition above about 15%
RBBP9 inhibitor: human RBBP9 inhibitors, primary screen, biochemical, fluorescence polarization, FP-Rh probe, HTS | 220,000 compounds, 0.2% hits | AID 1515, 2009 | inhibition, % at 7.94 µM | Serine hydrolase RBBP9 (Homo sapiens), O75884 | recombinant RBBP9;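 active = inhibition above the campaign mean of all tested compounds plus 3 SD, cut at about 14% in these data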
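Test system: recombinant human RBBP9; Timing: 30 min then 45 min, 25 °C; Detection: fluorescence polarization; Control set: RBBP9 with DMSO as uninhibited control, no-protein wells as full inhibition; Compound dosing: one concentration, 7.94 µM nominal, 0.794% DMSO; Probe or stimulus: FP-Rh activity-based probe, 375 nM before mixing.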
TNF necrop inh: inhibitors of TNF-alpha triggered necroptosis, primary screen, cell-based, Jurkat FADD-/-, single concentration; Jurkat FADD-/- TNF necroptosis rescue, ATP luminescence, 24 h; 0 = TNF only, 100 = no-TNF cells; activation (protection from cell death), % at 10 µM; 220,000 compounds, 0.068% hits; AID 463075, 2010;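 active = activation, meaning protection from cell death, of at least 50% relative to plate controls; inactive = activation below 50%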;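 also: necroptosis triggered by 40 ng/mL TNF-alpha added together with compound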
zVAD death inh: inhibitors of zVAD-triggered necroptosis, primary screen, L929 cells. L929 zVAD necroptosis rescue, ATP luminescence, 24 h; with zVAD 60 µM. viability rescue, % at 10 µM. 220,000 compounds, 0.38% hits. AID 1377, 2008;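 active = activation, scaled between plate controls, above about 75%, limit read from the data; inactive = activation under that limit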
Wee1 degr conf: Wee1 degradation inhibitors, confirmation, cell-based, HeLa, Wee1K328M-luciferase, luminescence, triplicate; shares compounds with Wee1 degr inh; HeLa Luc-Wee1K328M degradation; vehicle 0%, proteasome-blocked wells 100%; activation, % at 5 µM; 1,100 compounds, 4% hits; AID 1410, 2008; in the data active = activation above about 8.9%
A number is an active result; i = inactive; nt = no result given.

SMILES	PfM18AAP inh	Wee1 degr inh	p97 ATPase inh	RBBP9 inhibitor	TNF necrop inh	zVAD death inh	Wee1 degr conf
C=CCn1c(SCC(=O)Nc2ccccc2CC)nnc1-c1ccncc1	i	13.4	i	i	i	i	i
CCOc1ccc(NC(=O)C2C3CC/C=C\CCC32)cc1 (centres undefined)	i	11.3	i	i	i	i	i
CC1(C)c2ccccc2-n2c1cc1oc(=O)cc(O)c1c2=O	i	15.0	i	i	i	i	i
CCCCCCCC1(C)NC(=O)N(c2ccccc2)N1 (centres undefined)	i	13.8	i	i	i	i	i
Cc1cccc(-c2ncc(S(=O)(=O)C(C)(C)C)c(N)n2)c1	i	i	i	i	i	i	nt
COc1ccc(C)cc1NC(=O)C(NC(=O)c1cc(OC)c(OC)c(OC)c1)C(C)C (centres undefined)	i	i	i	i	i	i	nt
COc1ccc(S(=O)(=O)Nc2cc(C(C)C)c(O)cc2C)cc1	i	i	i	i	i	i	nt
COc1cccc2cc(C(C)N(CCCN3CCOCC3)C(=S)Nc3cc(C)ccc3C)oc12 (centres undefined)	i	13.6	i	i	i	i	i
O=C(NCCCN1CCOCC1)C(=O)N/N=C/c1c(Cl)cccc1Cl	i	16	i	i	i	i	i
CCOC(=O)c1cc(NC(=O)c2ccccc2)c(=O)n2c1oc1ccccc12	i	i	i	i	i	i	nt
COc1cc(CNC2CCCCCCC2)c(Br)cc1OCCO	i	nt	nt	nt	nt	nt	nt
CC(C)c1ccc(-c2nnc(N)s2)cc1	i	12	i	i	i	i	i
S=c1[nH]nc(Nc2ccc(Cl)cc2)s1	i	15.1	i	i	i	i	i
CCn1ncc(Br)c1C(=O)Nc1cccc(F)c1	i	13	i	i	i	i	i
Cc1ccc(-c2nc(Nc3ccc(O)cc3)c3ccccc3n2)cc1	i	nt	nt	nt	nt	nt	nt
CNc1oc(-c2ccccc2Cl)nc1C#N	i	13	i	i	i	i	i
CN(CCOc1ccccc1)C(=O)c1cc([N+](=O)[O-])cc([N+](=O)[O-])c1	i	16.9	i	i	i	i	i
CC1CCCC(NC(=O)CSc2ccc(F)cc2)C1C (centres undefined)	i	i	i	i	i	i	nt
COC(=O)CC1=NN(c2ccc(OC)cc2)C(=O)C1	i	11.6	i	i	i	i	i
O=S(=O)(c1cccs1)N1CCN(c2ccc(O)cc2)CC1	37.3	22.9	i	i	i	i	i
O=C(c1sc2ccccc2c1Cl)N(Cc1ccccc1)C1CCS(=O)(=O)C1 (centres undefined)	i	i	i	i	i	i	nt
CC(NC(=O)c1cccc(S(=O)(=O)N2CCN(Cc3ccccc3)CC2)c1)c1ccc(Br)cc1 (centres undefined)	i	nt	nt	nt	nt	nt	nt
CC1CC(C)CN(C(=O)Nc2ccccc2F)C1 (centres undefined)	i	18.9	i	i	i	i	i
O=C(CCSCc1ccccc1Cl)NCc1cccs1	i	i	i	i	i	i	nt
Cc1ccc(OCC(=O)Nc2ccc(N3CCN(C(=O)c4ccco4)CC3)cc2)cc1	i	i	i	i	i	i	nt
SMILES	PfM18AAP inh	Wee1 degr inh	p97 ATPase inh	RBBP9 inhibitor	TNF necrop inh	zVAD death inh	Wee1 degr conf
Cc1ccc(Cl)cc1N1CCN(S(=O)(=O)c2cc3c(cc2C)NC(=O)CO3)CC1	i	nt	nt	nt	nt	nt	nt
CC1(C)CC(=O)C2=C(C1)OC(N)=C(C#N)C2c1cc2c(cc1[N+](=O)[O-])OCO2 (centres undefined)	i	11	i	i	i	i	i
N#CCC(=O)c1ccccc1Oc1ccc(Cl)cc1	i	i	i	i	i	i	nt
N=C(SC1CC(=O)N(c2ccc(F)cc2)C1=O)N1N=C(c2ccccc2)CC1c1ccccc1 (centres undefined)	i	i	i	i	i	i	nt
C=CCOc1ccc(C2/C(=C(\O)c3ccc4c(c3)OCCO4)C(=O)C(=O)N2CCCN2CCOCC2)cc1 (centres undefined)	i	nt	nt	nt	nt	nt	nt
COc1cc([N+](=O)[O-])ccc1NC(=O)CCS(=O)(=O)c1ccc2c(c1)n(C)c(=O)c(=O)n2C	i	nt	nt	nt	nt	nt	nt
Cc1ccc(NC(=O)Cc2cc(C(=O)O)c3ccccc3n2)c(C)c1	i	i	i	i	i	i	nt
COc1ccc(NC(=S)c2ccc(N(C)C)cc2)cc1	i	13	i	i	i	i	i
Cc1ccccc1/C=C1\CCCc2ccccc2C1=O	i	i	i	i	i	i	nt
O=C(NNC(=S)NCc1ccc(Cl)cc1)c1cccnc1	i	nt	nt	nt	nt	nt	nt
O=C(COc1ccccc1)Nc1ccccc1Cl	i	i	i	i	i	i	nt
O=C(/C=C/c1ccccc1)NC(=S)NNC(=O)Cc1cccs1	i	i	i	i	i	i	nt
Cc1cc(C)c(C#N)c(Nc2cccc(C)c2C)n1	i	nt	nt	nt	nt	nt	nt
CCOCCCNC(=S)Nc1ccc(S(N)(=O)=O)cc1	i	13	i	i	i	i	i
CC(=O)c1cccc(NC(=O)N2CCC(c3ccc(C)cc3)C2)c1 (centres undefined)	i	14	i	i	i	i	i
CN(C(=O)c1sc2nc(N3CCCC3)c3c(c2c1N)CC(C)(C)OC3)c1ccccc1	i	nt	nt	nt	nt	nt	nt
COc1ccc(CCn2c(-c3ccc(OC)cc3)nc3c(c(=O)c4ccccc4n3C)c2=O)cc1	i	i	i	i	i	i	nt
CCOC(=O)C1=C(O)C(=O)N(Cc2ccc(C(C)(C)C)cc2)CC1	i	14	i	i	i	i	i
CCNc1nc(N)nc(-c2cc(Cl)ccc2O)n1	i	i	i	i	i	i	nt
COc1ccc(CN2CCN(C3CCC3)CC2CCO)c(C)c1C (centres undefined)	i	nt	nt	nt	nt	nt	nt
Fc1ccc(-c2nn(-c3ccccc3)cc2CNCc2ccccc2)cc1	i	i	i	i	i	i	nt
O=C(CO/N=C1\CCCc2nonc21)Nc1ccc(Br)cc1	i	11.6	i	i	i	i	i
CCN(CC)CC(=O)NN(Cc1ccccc1)c1ccccc1	i	11	i	i	i	i	i
Cc1cc(N2CCN(C(c3ccccc3)c3ccc(Cl)cc3)CC2)n2ncnc2n1 (centres undefined)	i	12	i	i	i	nt	i
